Key:
Hepatitis C virus [1] = assay: Antiviral activity against HCV2a JFH-1 infected in human HuH7 cells assessed as inhibition of viral replication; format: functional, organism-based, Hepacivirus hominis; details: JFH-1, Huh-7
Hepatocyte [2] = assay: Induction of CYP3A4 mRNA expression in human hepatocytes at 10 uM relative to rifampicin; format: ADME, cell-based
Method in brief: (§1)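 Cryopreserved cultured human hepatocytes incubated 3 days with compound at several concentrations; CYP3A4 enzyme activity and mRNA expression measured, expressed as percent induction relative to rifampicin.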

Cytochrome P450 3A4 [3] = target: T1, Cytochrome P450 3A4 (Homo sapiens, UniProt P08684); assay: Induction of CYP3A4 activity in human hepatocytes at 10 uM relative to rifampicin; format: ADME, cell-based, Hepatocyte; method in brief: as §1
T1 sequence (P08684 whole entry): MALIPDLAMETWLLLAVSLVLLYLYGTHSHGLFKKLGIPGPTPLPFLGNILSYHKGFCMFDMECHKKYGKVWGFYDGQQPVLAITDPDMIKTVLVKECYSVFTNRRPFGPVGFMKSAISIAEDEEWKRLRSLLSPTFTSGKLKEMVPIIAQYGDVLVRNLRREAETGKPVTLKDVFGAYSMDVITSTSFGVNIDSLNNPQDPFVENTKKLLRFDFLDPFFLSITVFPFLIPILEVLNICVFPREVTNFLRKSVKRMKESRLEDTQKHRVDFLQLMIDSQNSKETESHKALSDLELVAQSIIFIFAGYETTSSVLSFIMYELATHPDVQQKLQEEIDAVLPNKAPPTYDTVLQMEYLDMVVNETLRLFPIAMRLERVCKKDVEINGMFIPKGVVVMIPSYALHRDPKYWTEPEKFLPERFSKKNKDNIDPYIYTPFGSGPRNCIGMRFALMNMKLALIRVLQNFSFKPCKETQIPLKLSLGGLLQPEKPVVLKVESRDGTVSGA

Hepatocyte [4] = assay: Induction of CYP3A4 mRNA expression in human hepatocytes at 3 uM relative to rifampicin; format: ADME, cell-based; method in brief: as §1
Cytochrome P450 3A4 [5] = target: T1, Cytochrome P450 3A4; assay: Induction of CYP3A4 activity in human hepatocytes at 3 uM relative to rifampicin; format: ADME, cell-based, Hepatocyte; method in brief: as §1
Cytochrome P450 2C9 = Cytochrome P450 2C9 (Homo sapiens, UniProt P11712); assay: Inhibition of CYP2C9 in human liver microsomes; format: ADME
Cytochrome P450 2C9, sequence (P11712 whole entry): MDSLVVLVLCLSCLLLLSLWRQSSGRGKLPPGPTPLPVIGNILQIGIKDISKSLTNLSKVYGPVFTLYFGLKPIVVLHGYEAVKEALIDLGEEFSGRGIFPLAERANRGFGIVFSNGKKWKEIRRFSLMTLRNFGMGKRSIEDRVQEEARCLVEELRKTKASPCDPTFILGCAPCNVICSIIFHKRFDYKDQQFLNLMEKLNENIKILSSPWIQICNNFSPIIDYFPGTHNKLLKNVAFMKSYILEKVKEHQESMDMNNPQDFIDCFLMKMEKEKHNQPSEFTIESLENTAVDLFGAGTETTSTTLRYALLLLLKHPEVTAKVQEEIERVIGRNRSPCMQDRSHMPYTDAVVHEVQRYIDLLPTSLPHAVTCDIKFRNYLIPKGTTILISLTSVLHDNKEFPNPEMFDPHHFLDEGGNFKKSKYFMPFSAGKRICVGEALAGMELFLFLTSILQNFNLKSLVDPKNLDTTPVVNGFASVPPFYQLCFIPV

Cytochrome P450 2D6 = Cytochrome P450 2D6 (Homo sapiens, UniProt P10635); assay: Inhibition of CYP2D6 in human liver microsomes; format: ADME
Cytochrome P450 2D6, sequence (P10635 whole entry): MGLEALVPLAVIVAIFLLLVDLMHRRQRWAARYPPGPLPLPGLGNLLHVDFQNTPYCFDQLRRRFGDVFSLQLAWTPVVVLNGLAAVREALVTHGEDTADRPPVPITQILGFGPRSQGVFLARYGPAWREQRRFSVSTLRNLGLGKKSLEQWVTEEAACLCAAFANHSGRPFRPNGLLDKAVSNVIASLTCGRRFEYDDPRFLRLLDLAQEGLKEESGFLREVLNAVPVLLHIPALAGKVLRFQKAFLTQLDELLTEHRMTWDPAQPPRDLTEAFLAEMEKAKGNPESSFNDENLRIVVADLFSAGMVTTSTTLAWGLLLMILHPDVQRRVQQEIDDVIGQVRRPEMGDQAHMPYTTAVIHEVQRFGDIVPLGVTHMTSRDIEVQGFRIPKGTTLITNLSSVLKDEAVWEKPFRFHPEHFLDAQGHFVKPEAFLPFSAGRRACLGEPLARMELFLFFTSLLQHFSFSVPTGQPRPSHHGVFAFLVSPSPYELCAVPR

Cytochrome P450 3A4 [6] = target: T1, Cytochrome P450 3A4; assay: Inhibition of CYP3A4 in human liver microsomes; format: ADME
[7] = Ratio of EC50 for HCV1b Con1 to plasma concentration in Sprague-Dawley rat at 10 mg/kg, po after 6 hrs
[8] = AUC (0 to 6 hrs) in Sprague-Dawley rat at 10 mg/kg, po; format: ADME, organism-based; set-up: time < 6 hr, dose 10 mg/kg, route oral; details: plasma
[9] = Toxicity in human HuH7 cells assessed as effect on GAPDH mRNA level; format: cell-based, Huh-7
Method in brief: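 Run in parallel with replicon assay in Con1 replicon Huh-7 cells (0.5% DMSO, 37 °C); endogenous GAPDH mRNA quantified by TaqMan RT-PCR; highest concentration tested 10000 nM.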

Hepatitis C virus [10] = assay: Antiviral activity against HCV1b Con1 infected in human HuH7 cells assessed as inhibition of viral RNA replication by RT-PCR analysis; format: functional, organism-based, Hepacivirus hominis; details: isolate Con1, Huh-7
[11] = tested on: Pregnane X receptor (Homo sapiens); assay: Activation of PXR (unknown origin) at 10 uM by reporter gene assay
[12] = AUC (0 to infinity) in Sprague-Dawley rat at 10 mg/kg, po; format: ADME, organism-based; set-up: time infinity, dose 10 mg/kg, route oral; details: plasma
[13] = AUC (0 to infinity) in cynomolgus monkey at 5 mg/kg, po; format: ADME, organism-based, Macaca fascicularis; set-up: time infinity, dose 5 mg/kg, route oral; details: plasma
Canis familiaris [14] = assay: AUC (0 to infinity) in beagle dog at 5 mg/kg, po; format: ADME, organism-based, Canis lupus familiaris, Plasma; set-up: dose 5 mg/kg, route oral, time infinity; details: in vivo
[15] = Terminal half life in cynomolgus monkey at 2.5 mg/kg, iv; format: ADME, organism-based, Macaca fascicularis; set-up: dose 2.5 mg/kg, route intravenous; details: in vivo, read-out: beta t1/2 (converted)
[16] = Terminal half life in beagle dog at 2.5 mg/kg, iv; format: ADME, organism-based, Canis lupus familiaris; set-up: dose 2.5 mg/kg, route intravenous; details: in vivo, read-out: beta t1/2 (converted)
[17] = Terminal half life in Sprague-Dawley rat at 6 mg/kg, iv; format: ADME, organism-based; set-up: dose 6 mg/kg, route intravenous; details: in vivo, read-out: beta t1/2 (converted)
[18] = Clearance in cynomolgus monkey at 2.5 mg/kg, iv; format: ADME, organism-based, Macaca fascicularis; set-up: dose 2.5 mg/kg, route intravenous; details: in vivo
[19] = Clearance in Sprague-Dawley rat at 6 mg/kg, iv; format: ADME, organism-based; set-up: dose 6 mg/kg, route intravenous; details: in vivo
[20] = Oral bioavailability in cynomolgus monkey at 5 mg/kg; format: ADME, organism-based, Macaca fascicularis; details: in vivo
Canis familiaris [21] = assay: Oral bioavailability in beagle dog at 5 mg/kg; format: ADME, organism-based, Canis lupus familiaris; details: in vivo
[22] = Oral bioavailability in Sprague-Dawley rat at 10 mg/kg; format: ADME, organism-based; details: in vivo
Rattus norvegicus = assay: Drug metabolism in bile duct cannulated rat assessed as 6-(3-cyano-1-cyclobutyl-6-(difluoromethoxy)-5-fluoro-1H-indol-2-yl)pyridine-3-sulfonamide formation in plasma at 5 mg/kg; format: ADME, organism-based; set-up: dose 5 mg/kg; details: in vivo
[23] = Ratio of drug level in liver to plasma in Sprague-Dawley rat at 10 mg/kg, po after 6 hrs; format: ADME, organism-based; set-up: dose 10 mg/kg, route oral
Method in brief: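 Male Sprague-Dawley rats, 10 mg/kg PO suspension in 0.4% hydroxypropyl methylcellulose; liver and plasma drug levels measured at 6 h, expressed as liver/plasma ratio.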

`Cc1cc2c(cc1F)c(C#N)c(-c1ccc(S(=O)(=O)N[C@@H](C)C(F)(F)F)cn1)n2-c1ncccn1` gave an EC50 (Hepatitis C virus [1]) of 2.2 µM, an Activity (Hepatocyte [2]) of 41.5% and an Activity (Cytochrome P450 3A4 [3]) of 3%. It also gave an Activity (Hepatocyte [4]) of 39.8%, an Activity (Cytochrome P450 3A4 [5]) of 7% and an IC50 (Cytochrome P450 2C9) of over 10 µM. It also gave an IC50 (Cytochrome P450 2D6) of over 10 µM, an IC50 (Cytochrome P450 3A4 [6]) of over 10 µM and a Ratio [7] of 213. For the same compound, the AUC(0-t) at 6 h [8] was 8.91 µM·h, the IC50 [9] was over 10 µM and the EC50 (Hepatitis C virus [10]) was 0.006 µM. It also gave an Activity [11] of 36%.
`C[C@H](NS(=O)(=O)c1ccc(-c2c(C#N)c3cc(F)c(OC(F)F)cc3n2C2CCC2)nc1)C(F)(F)F` gave an AUC(0-inf) [12] of 24.8 µM·h, an AUC(0-inf) [13] of 24.8 µM·h and an AUC (Canis familiaris [14]) of 24.79 µM·h. It also gave a half-life [15] of 22 h, a half-life [16] of 149 h and a half-life [17] of 11 h. For the same compound, the clearance [18] was 2.2 mL/min/kg, the clearance [19] was 3 mL/min/kg and the bioavailability [20] was 35%. For the same compound, the F (Canis familiaris [21]) was 91%, the bioavailability [22] was 49% and the Drug metabolism (Rattus norvegicus) was “Active”. For the same compound, the Kp at 6 h [23] was 11.4, the Ratio [7] was 277 and the AUC(0-t) at 6 h [8] was 13.4 µM·h. The IC50 [9] was 9.1 µM and the EC50 (Hepatitis C virus [10]) was 0.007 µM.
`Cc1cc2c(cc1F)c(C#N)c(-c1ccc(S(=O)(=O)N[C@@H](C)C(F)(F)F)cn1)n2C1CCC1` showed a Kp at 6 h [23] of 29.1, a Ratio [7] of 24 and an AUC(0-t) at 6 h [8] of 1.1 µM·h. The IC50 [9] was over 10 µM and the EC50 (Hepatitis C virus [10]) was 0.007 µM.
`CCc1cc2c(cc1F)c(C#N)c(-c1ccc(S(=O)(=O)N[C@@H](C)C(F)(F)F)cn1)n2C1CCC1` gave a Kp at 6 h [23] of 30.6, a Ratio [7] of 18 and an AUC(0-t) at 6 h [8] of 0.3 µM·h. The IC50 [9] was over 10 µM and the EC50 (Hepatitis C virus [10]) was 0.004 µM.

From ChEMBL document CHEMBL3120098, “Structure-activity relationship (SAR) optimization of 6-(indol-2-yl)pyridine-3-sulfonamides: identification of potent, selective, and orally bioavailable small molecules targeting hepatitis C (HCV) NS4B” (J Med Chem, 2014)
